Where “and” joins values, the source holds several entries; their conditions need not be identical. Identical values can stand only once.
Tested on: Fibroblast
Test: Multiplex assay against human fibroblast
Assay type: toxicity, cell-based
Outline: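 Cells were classed with CellPathfinder machine-learning gating, first as Hoechst high-intensity objects or normal cells, then (normal cells) as healthy, pyknosed or fragmented nuclei, and finally (pyknosed cells) as mitotic or apoptotic. Staining of live cells at seeding used Hoechst33342, BioTracker Green Microtubule Cytoskeleton Dye, MitoTracker Red and Annexin V Alexa Fluor 680, with imaging on a CQ1 microscope at 37°C and 5% CO2 after compound addition. Tubulin, mitochondrial-mass and membrane-permeability phenotypes are per cents of healthy-nucleus cells.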

[1] = 12 h, 1 µM, compound concentration 1 uM
[2] = 12 h, 10 µM, compound concentration 10 uM
[3] = 24 h, 1 µM, compound concentration 1 uM
[4] = 24 h, 10 µM, compound concentration 10 uM
[5] = 48 h, 1 µM, compound concentration 1 uM
[6] = 48 h, 10 µM, compound concentration 10 uM

C[C@H]1[C@H]2CC[C@H]3[C@@H]4CC=C5C[C@@H](N(C)C)CC[C@]5(C)[C@H]4CC[C@]23CN1C [CONESSINE]
Population Apoptotic (%) [1]: 45% and 29%
Population Fragmented Nuclei (%) [1]: 15% and 33%
Population Healthy Nuclei (%) [1]: 73% and 41%
Population Hoechst High Intensity Objects (%) [1]: 1% and 2%
Population Membrane Permeable-Phenotype (%) [1]: 0% and 7%
Population Mitochondria Different-Phenotype (%) [1]: 8% and 2%
Population Mitotic Cells (%) [1]: 55% and 70%
Population Normal (%) [1]: 98% and 97%
Population Pyknosed Nuclei (%) [1]: 11% and 24%
Population Tubulin-Different-Phenotype (%) [1]: 19% and 46%
Total Cell Count [1]: 174 and 101
Population Apoptotic (%) [2]: 37% and 43%
Population Fragmented Nuclei (%) [2]: 26%
Population Healthy Nuclei (%) [2]: 60% and 45%
Population Hoechst High Intensity Objects (%) [2]: 3%
Population Membrane Permeable-Phenotype (%) [2]: 5% and 8%
Population Mitochondria Different-Phenotype (%) [2]: 10% and 4%
Population Mitotic Cells (%) [2]: 62% and 56%
Population Normal (%) [2]: 96%
Population Pyknosed Nuclei (%) [2]: 13% and 28%
Population Tubulin-Different-Phenotype (%) [2]: 32% and 58%
Total Cell Count [2]: 189 and 110
Population Apoptotic (%) [3]: 43% and 40%
Population Fragmented Nuclei (%) [3]: 13% and 27%
Population Healthy Nuclei (%) [3]: 73% and 48%
Population Hoechst High Intensity Objects (%) [3]: 2% and 4%
Population Mitochondria Different-Phenotype (%) [3]: 4% and 6%
Population Mitotic Cells (%) [3]: 56% and 59%
Population Normal (%) [3]: 97% and 95%
Population Pyknosed Nuclei (%) [3]: 13% and 24%
Population Tubulin-Different-Phenotype (%) [3]: 22% and 61%
Total Cell Count [3]: 175 and 95
Population Apoptotic (%) [4]: 64% and 36%
Population Fragmented Nuclei (%) [4]: 28%
Population Healthy Nuclei (%) [4]: 61% and 39%
Population Hoechst High Intensity Objects (%) [4]: 3% and 2%
Population Membrane Permeable-Phenotype (%) [4]: 1% and 7%
Population Mitochondria Different-Phenotype (%) [4]: 7%
Population Mitotic Cells (%) [4]: 35% and 63%
Population Normal (%) [4]: 96% and 97%
Population Tubulin-Different-Phenotype (%) [4]: 27% and 60%
Total Cell Count [4]: 190 and 106
Population Apoptotic (%) [5]: 50% and 47%
Population Fragmented Nuclei (%) [5]: 17% and 37%
Population Healthy Nuclei (%) [5]: 73% and 45%
Population Hoechst High Intensity Objects (%) [5]: 5% and 0%
Population Membrane Permeable-Phenotype (%) [5]: 0% and 17%
Population Mitochondria Different-Phenotype (%) [5]: 3% and 8%
Population Mitotic Cells (%) [5]: 50% and 52%
Population Normal (%) [5]: 94% and 99%
Population Pyknosed Nuclei (%) [5]: 9% and 16%
Population Tubulin-Different-Phenotype (%) [5]: 27% and 63%
Total Cell Count [5]: 178 and 104
Population Apoptotic (%) [6]: 66% and 27%
Population Fragmented Nuclei (%) [6]: 26% and 29%
Population Healthy Nuclei (%) [6]: 62% and 48%
Population Hoechst High Intensity Objects (%) [6]: 6% and 2%
Population Membrane Permeable-Phenotype (%) [6]: 0% and 8%
Population Mitochondria Different-Phenotype (%) [6]: 4% and 6%
Population Mitotic Cells (%) [6]: 33% and 72%
Population Normal (%) [6]: 93% and 97%
Population Pyknosed Nuclei (%) [6]: 10% and 22%
Population Tubulin-Different-Phenotype (%) [6]: 25% and 62%
Total Cell Count [6]: 190 and 102

CCn1cnc2c(-c3ccc(F)c(-c4ccc(S(=O)(=O)CC)cc4OC)c3)cnnc21 [DARIGABAT]
Population Apoptotic (%) [1]: 6.38% and 17.39%
Population Fragmented Nuclei (%) [1]: 14.08% and 9%
Population Healthy Nuclei (%) [1]: 52.82% and 80.09%
Population Hoechst High Intensity Objects (%) [1]: 0%
Population Membrane Permeable-Phenotype (%) [1]: 4% and 1.78%
Population Mitochondria Different-Phenotype (%) [1]: 14.67% and 11.24%
Population Mitotic Cells (%) [1]: 93.62% and 82.61%
Population Normal (%) [1]: 100%
Population Tubulin-Different-Phenotype (%) [1]: 21.33% and 23.08%
Total Cell Count [1]: 142 and 211
Population Apoptotic (%) [2]: 12.5% and 19.64%
Population Healthy Nuclei (%) [2]: 48.7% and 72.25%
Population Hoechst High Intensity Objects (%) [2]: 0%
Population Membrane Permeable-Phenotype (%) [2]: 13.33% and 8.61%
Population Mitochondria Different-Phenotype (%) [2]: 14.67% and 16.56%
Population Mitotic Cells (%) [2]: 87.5% and 80.36%
Population Normal (%) [2]: 100%
Population Tubulin-Different-Phenotype (%) [2]: 54.67% and 72.85%
Total Cell Count [2]: 154 and 209
Population Apoptotic (%) [3]: 11.11% and 23.08%
Population Fragmented Nuclei (%) [3]: 13.37% and 6.44%
Population Healthy Nuclei (%) [3]: 60.47% and 87.13%
Population Hoechst High Intensity Objects (%) [3]: 0%
Population Membrane Permeable-Phenotype (%) [3]: 0.96% and 3.41%
Population Mitochondria Different-Phenotype (%) [3]: 9.62% and 6.82%
Population Mitotic Cells (%) [3]: 88.89% and 76.92%
Population Normal (%) [3]: 100%
Population Tubulin-Different-Phenotype (%) [3]: 19.23% and 19.89%
Total Cell Count [3]: 172 and 202
Population Apoptotic (%) [4]: 23.08% and 22.22%
Population Healthy Nuclei (%) [4]: 57.56% and 78.38%
Population Hoechst High Intensity Objects (%) [4]: 0%
Population Membrane Permeable-Phenotype (%) [4]: 11.11% and 3.45%
Population Mitochondria Different-Phenotype (%) [4]: 14.14% and 19.54%
Population Mitotic Cells (%) [4]: 76.92% and 77.78%
Population Normal (%) [4]: 100%
Population Tubulin-Different-Phenotype (%) [4]: 52.53% and 70.69%
Total Cell Count [4]: 172 and 222
Population Apoptotic (%) [5]: 28.57% and 56.25%
Population Fragmented Nuclei (%) [5]: 13.07% and 8%
Population Healthy Nuclei (%) [5]: 82.95% and 84%
Population Hoechst High Intensity Objects (%) [5]: 0%
Population Membrane Permeable-Phenotype (%) [5]: 1.37% and 1.79%
Population Mitochondria Different-Phenotype (%) [5]: 19.18% and 6.55%
Population Mitotic Cells (%) [5]: 71.43% and 43.75%
Population Normal (%) [5]: 100%
Total Cell Count [5]: 176 and 200
Population Apoptotic (%) [6]: 34.62% and 60%
Population Healthy Nuclei (%) [6]: 68.28% and 85.52%
Population Hoechst High Intensity Objects (%) [6]: 0%
Population Membrane Permeable-Phenotype (%) [6]: 4.72% and 11.64%
Population Mitochondria Different-Phenotype (%) [6]: 15.75% and 8.99%
Population Mitotic Cells (%) [6]: 65.38% and 40%
Population Normal (%) [6]: 100%
Population Tubulin-Different-Phenotype (%) [6]: 34.65% and 64.55%
Total Cell Count [6]: 186 and 221

From ChEMBL document CHEMBL5724801, “EUbOPEN Chemogenomics Library - Multiplex” (2024)
